Experimental data: ChEMBL document CHEMBL5338796, “Discovery of a Selective and Orally Bioavailable FGFR2 Degrader for Treating Gastric Cancer” (J Med Chem, 2023)
Active and inactive are the calls of the source. The rule behind the calls is not given here.

What was measured:
[1] = molecular target: Fibroblast growth factor receptor 4 (Homo sapiens) (UniProt P22455); experiment: Induction of FGFR4 degradation in human Huh-7 cells at 100 nM measured for 6 hrs Western blot analysis; type: cell-based
Method in brief: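 NCI-H1581 (FGFR1), MCF7 (FGFR3) and Huh7 (FGFR4) cells, which endogenously express the isoforms, treated with 100 nM for 6 h; isoform levels by Western blot against β-actin, three biologically independent experiments.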

[2] = Toxicity in ICR mouse assessed as change in kidney weight at 20 mg/kg, po measured for 30 days; type: organism-based; settings: in vivo, 720 h, time 30 day
Method in brief: (§1)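 ICR mice (n = 6) were dosed orally at 20 mg/kg/day for 30 days, alongside vehicle-treated controls. Mortality and clinical signs were checked daily. At the end, body and organ weights were recorded. Heart, liver, spleen, lung and kidney were examined by hematoxylin and eosin staining.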

[3] = molecular target: T1, Protein cereblon/Fibroblast growth factor receptor 2 (Homo sapiens, UniProt P21802+Q96SW2); experiment: PROTAC activity at CRBN/FGFR2 in human KATO III stomach cancer cell line at 100 nM measured for 6 hrs by Western blot analysis relative to control; type: cell-based
Method in brief: (§2)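 KATO III cells treated for 6 h at the stated concentrations, added from 10 mM DMSO stocks (final DMSO below 0.5%). Cells were washed with PBS and lysed in 2× loading buffer, then run on SDS-PAGE and blotted to PVDF. Anti-FGFR2 was applied overnight at 4 °C, with ECL detection. FGFR2 was expressed as FGFR2/β-actin, normalized to DMSO-treated cells, from three independent biological experiments.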

[4] = Toxicity in ICR mouse assessed as morphological changes in kidney at 20 mg/kg, po measured for 30 days by hematoxyin-eosin staining based analysis; type: organism-based; settings: in vivo, 720 h, time 30 day; method in brief: as §1
[5] = molecular target: T1, Protein cereblon/Fibroblast growth factor receptor 2; experiment: PROTAC activity at CRBN/FGFR2 in human KATO III stomach cancer cell line assessed as FGFR2 degradation by measuring maximum efficacy at 0.5 to 10000 nM measured for 6 hrs by Western blotting analysis relative to control; type: cell-based; settings: dose 0.5-10000 nM; method in brief: as §2
[6] = molecular target: Mitogen-activated protein kinase kinase kinase 4 (Homo sapiens) (UniProt Q9Y6R4); experiment: Inhibition of partial length human MAP3K4 at 1000 nM by KINOMEscan analysis relative to control
[7] = molecular target: T1, Protein cereblon/Fibroblast growth factor receptor 2; experiment: PROTAC activity at CRBN/FGFR2 in human KATO III stomach cancer cell line assessed as FGFR2 degradation by measuring FGFR2 expression level upto 300 nM measured for 6 hrs by Western blotting analysis; type: cell-based
Method in brief: (§3)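 KATO III cells treated 6 h across 0.5–10,000 nM (DMSO stock, final DMSO below 0.5%); FGFR2 immunoblotted, quantified as FGFR2/β-actin ratio normalized to DMSO-treated cells, three independent biological experiments; DC50 and Dmax derived from the curve.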

[8] = molecular target: Macrophage colony-stimulating factor 1 receptor (Homo sapiens) (UniProt P07333); experiment: Induction of CSF1R degradation in human THP-1 cells at 0.5 to 10 uM measured for 6 hrs Western blot analysis; type: cell-based; settings: dose 0.0005-10 µM, in the assay text read “0.5 nM to 10 uM” for “0.5 to 10 uM”
Method in brief: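 THP-1 cells exposed 6 h to 0.5–10,000 nM degrader (from 10 mM DMSO stock, final DMSO below 0.5%); lysates in 2× loading buffer, SDS-PAGE, PVDF, anti-CSF1R (1:1000) with β-actin loading control, ECL detection.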

[9] = AUC (0 to infinity) in mouse at 20 mg/kg, po measured at 0.25 to 24 hrs by LC-MS/MS analysis; settings: in vivo
[10] = molecular target: T1, Protein cereblon/Fibroblast growth factor receptor 2; experiment: PROTAC activity at CRBN/FGFR2 in human KATO III stomach cancer cell line assessed as FGFR2 degradation by measuring FGFR2 expression level upto 100 nM measured after 3 hrs by Western blotting analysis; type: cell-based
Method in brief: (§4)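 Time course in KATO III cells: FGFR2/β-actin by Western blot at successive treatment times, normalized to DMSO control.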

[11] = Toxicity in ICR mouse assessed as change in heart weight at 20 mg/kg, po measured for 30 days; type: organism-based; settings: in vivo, 720 h, time 30 day; method in brief: as §1
[12] = molecular target: Fibroblast growth factor receptor 3 (Homo sapiens) (UniProt P22607); experiment: Inhibition of partial length human FGFR3 at 1000 nM by KINOMEscan analysis relative to control
Method in brief: (§5)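 97-kinase scanEDGE panel screened at 1000 nM; results reported as % Ctrl, lower values meaning stronger inhibition.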

[13] = molecular target: Macrophage colony-stimulating factor 1 receptor (Homo sapiens) (UniProt P07333); experiment: Inhibition of partial length human CSF1R at 1000 nM by KINOMEscan analysis relative to control; method in brief: as §5
[14] = Toxicity in ICR mouse assessed as change in lung weight at 20 mg/kg, po measured for 30 days; type: organism-based; settings: in vivo, 720 h, time 30 day; method in brief: as §1
[15] = Toxicity in BALB/c mouse xenografted with human SNU-16 cells assessed as tolerability at 20 mg/kg, po administered for 15 days and measured on day 2; type: organism-based; settings: in vivo, 48 h, time 2 day
Method in brief: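 Female BALB/c nude mice, 5 weeks old (20–22 g), carried subcutaneous SNU-16 xenografts in the right flank. Dosing began at mean tumor volume 50–100 mm3, after randomization by body weight, n = 5. Mice received 20 mg/kg/day by gavage in 0.5% CMC-Na, QD for 15 d, with vehicle controls. Body weight was measured every 2 days.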

[16] = molecular target: T1, Protein cereblon/Fibroblast growth factor receptor 2; experiment: PROTAC activity at CRBN/FGFR2 in human KATO III stomach cancer cell line assessed as FGFR2 degradation by measuring FGFR2 expression level measured for 6 hrs by Western blotting analysis; type: cell-based; method in brief: as §3
[17] = molecular target: Fibroblast growth factor receptor (Homo sapiens) (UniProt P22607+P11362+P22455+P21802); experiment: Induction of FGFR degradation in human KATO III stomach cancer cell line assessed as reduction in FGFR phosphorylation at A-loop Tyr656/657 residue at 25 nM measured for 6 hrs; type: cell-based
Method in brief: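 KATO III cells treated 6 h at the indicated concentrations with degrader or BGJ398; FGFR A-loop Tyr656/657 autophosphorylation monitored by immunoblot.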

[18] = molecular target: T1, Protein cereblon/Fibroblast growth factor receptor 2; experiment: PROTAC activity at CRBN/FGFR2 in human KATO III stomach cancer cell line assessed as FGFR2 degradation by measuring FGFR2 expression level at 100 to 500 nM measured for 6 hrs by Western blotting analysis; type: cell-based; settings: dose 100-500 nM; method in brief: as §3
[19] = Toxicity in ICR mouse assessed as morphological changes in heart at 20 mg/kg, po measured for 30 days by hematoxyin-eosin staining based analysis; type: organism-based; settings: in vivo, 720 h, time 30 day; method in brief: as §1
[20] = molecular target: T1, Protein cereblon/Fibroblast growth factor receptor 2; experiment: PROTAC activity at CRBN/FGFR2 in human KATO III stomach cancer cell line assessed as FGFR2 degradation by measuring FGFR2 expression level at 100 nM measured after 12 hrs by Western blotting analysis relative to control; type: cell-based; method in brief: as §4
[21] = molecular target: T1, Protein cereblon/Fibroblast growth factor receptor 2; experiment: PROTAC activity at CRBN/FGFR2 in human KATO III stomach cancer cell line assessed as FGFR2 degradation measured for 6 hrs in presence of bortezomib by immunoblot analysis; type: cell-based
Method in brief: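 KATO III cells were pretreated with 1 μM proteasome inhibitor (MG132 or bortezomib), then exposed to degrader at 100 nM for 6 h. FGFR2 was read by immunoblot against β-actin loading, with ECL detection.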

Sequence of Macrophage colony-stimulating factor 1 receptor (Homo sapiens) (P07333 whole entry): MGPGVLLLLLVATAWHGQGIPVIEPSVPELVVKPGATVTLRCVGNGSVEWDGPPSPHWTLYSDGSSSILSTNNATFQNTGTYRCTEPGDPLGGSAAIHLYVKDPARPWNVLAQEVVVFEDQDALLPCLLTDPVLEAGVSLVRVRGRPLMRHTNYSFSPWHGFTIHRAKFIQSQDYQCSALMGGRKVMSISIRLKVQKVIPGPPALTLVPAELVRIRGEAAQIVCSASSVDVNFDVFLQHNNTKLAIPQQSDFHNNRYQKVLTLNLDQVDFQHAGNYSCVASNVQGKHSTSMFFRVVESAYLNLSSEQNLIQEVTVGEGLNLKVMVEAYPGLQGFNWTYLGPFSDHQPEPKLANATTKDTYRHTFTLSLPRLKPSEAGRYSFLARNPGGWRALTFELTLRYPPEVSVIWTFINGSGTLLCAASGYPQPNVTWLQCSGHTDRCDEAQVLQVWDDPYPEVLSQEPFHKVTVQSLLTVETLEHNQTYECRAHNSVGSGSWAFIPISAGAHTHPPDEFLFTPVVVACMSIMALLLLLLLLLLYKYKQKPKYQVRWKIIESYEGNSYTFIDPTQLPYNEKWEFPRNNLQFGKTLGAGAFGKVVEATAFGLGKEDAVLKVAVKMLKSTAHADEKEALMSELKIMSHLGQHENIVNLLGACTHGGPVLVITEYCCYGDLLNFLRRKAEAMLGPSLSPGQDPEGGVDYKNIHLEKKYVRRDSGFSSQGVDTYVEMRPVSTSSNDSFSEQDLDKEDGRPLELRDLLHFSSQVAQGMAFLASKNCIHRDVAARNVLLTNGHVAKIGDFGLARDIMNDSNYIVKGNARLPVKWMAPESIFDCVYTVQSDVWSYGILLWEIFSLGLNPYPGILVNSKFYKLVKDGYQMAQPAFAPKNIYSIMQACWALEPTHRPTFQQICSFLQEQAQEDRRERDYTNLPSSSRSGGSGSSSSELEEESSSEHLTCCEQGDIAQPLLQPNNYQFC
Sequence of Fibroblast growth factor receptor (Homo sapiens) (P11362 whole entry, looked up): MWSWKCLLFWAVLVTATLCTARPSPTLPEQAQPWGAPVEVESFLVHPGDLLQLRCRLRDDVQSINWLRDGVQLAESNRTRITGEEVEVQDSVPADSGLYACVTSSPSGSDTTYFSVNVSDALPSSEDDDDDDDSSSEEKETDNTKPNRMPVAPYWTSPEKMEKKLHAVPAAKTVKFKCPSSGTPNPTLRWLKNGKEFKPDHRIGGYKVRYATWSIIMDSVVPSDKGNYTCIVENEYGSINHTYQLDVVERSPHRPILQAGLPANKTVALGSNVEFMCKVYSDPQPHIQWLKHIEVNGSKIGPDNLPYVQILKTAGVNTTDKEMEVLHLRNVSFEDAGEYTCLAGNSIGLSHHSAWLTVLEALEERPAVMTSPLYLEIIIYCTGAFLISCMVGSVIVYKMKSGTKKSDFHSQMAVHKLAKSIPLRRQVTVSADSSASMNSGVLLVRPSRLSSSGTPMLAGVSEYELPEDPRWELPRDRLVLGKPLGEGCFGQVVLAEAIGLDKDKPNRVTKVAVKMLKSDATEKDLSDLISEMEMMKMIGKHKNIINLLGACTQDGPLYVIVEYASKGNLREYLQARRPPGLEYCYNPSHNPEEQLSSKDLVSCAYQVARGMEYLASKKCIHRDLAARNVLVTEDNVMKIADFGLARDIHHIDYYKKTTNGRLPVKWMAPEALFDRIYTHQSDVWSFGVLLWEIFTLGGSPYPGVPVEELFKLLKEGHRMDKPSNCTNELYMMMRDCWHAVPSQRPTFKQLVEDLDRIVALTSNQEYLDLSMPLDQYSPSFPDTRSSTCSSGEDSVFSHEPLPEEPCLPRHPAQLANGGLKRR
Sequence of Fibroblast growth factor receptor (Homo sapiens) (P21802 whole entry, looked up): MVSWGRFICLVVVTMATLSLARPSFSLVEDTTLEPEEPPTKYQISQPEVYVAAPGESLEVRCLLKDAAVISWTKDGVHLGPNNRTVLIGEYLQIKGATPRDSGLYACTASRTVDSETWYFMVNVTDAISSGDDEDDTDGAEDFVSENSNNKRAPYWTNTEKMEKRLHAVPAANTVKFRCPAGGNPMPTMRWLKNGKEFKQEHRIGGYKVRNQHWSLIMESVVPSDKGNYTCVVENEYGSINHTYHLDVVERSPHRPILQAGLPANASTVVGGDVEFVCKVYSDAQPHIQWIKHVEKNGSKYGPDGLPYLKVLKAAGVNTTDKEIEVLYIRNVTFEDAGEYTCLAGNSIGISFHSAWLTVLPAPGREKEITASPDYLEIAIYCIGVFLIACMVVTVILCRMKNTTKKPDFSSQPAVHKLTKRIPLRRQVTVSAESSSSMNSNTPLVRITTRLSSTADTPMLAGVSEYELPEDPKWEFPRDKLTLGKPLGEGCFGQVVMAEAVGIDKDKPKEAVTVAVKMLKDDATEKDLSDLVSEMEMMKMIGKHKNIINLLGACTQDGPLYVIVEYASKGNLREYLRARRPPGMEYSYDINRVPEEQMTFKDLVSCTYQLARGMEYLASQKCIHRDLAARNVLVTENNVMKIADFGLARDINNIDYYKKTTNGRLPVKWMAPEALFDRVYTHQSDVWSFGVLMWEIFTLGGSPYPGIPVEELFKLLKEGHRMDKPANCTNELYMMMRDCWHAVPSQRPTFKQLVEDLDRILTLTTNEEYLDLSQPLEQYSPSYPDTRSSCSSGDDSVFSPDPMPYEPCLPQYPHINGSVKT
Sequence of Fibroblast growth factor receptor (Homo sapiens) (P22455 whole entry, looked up): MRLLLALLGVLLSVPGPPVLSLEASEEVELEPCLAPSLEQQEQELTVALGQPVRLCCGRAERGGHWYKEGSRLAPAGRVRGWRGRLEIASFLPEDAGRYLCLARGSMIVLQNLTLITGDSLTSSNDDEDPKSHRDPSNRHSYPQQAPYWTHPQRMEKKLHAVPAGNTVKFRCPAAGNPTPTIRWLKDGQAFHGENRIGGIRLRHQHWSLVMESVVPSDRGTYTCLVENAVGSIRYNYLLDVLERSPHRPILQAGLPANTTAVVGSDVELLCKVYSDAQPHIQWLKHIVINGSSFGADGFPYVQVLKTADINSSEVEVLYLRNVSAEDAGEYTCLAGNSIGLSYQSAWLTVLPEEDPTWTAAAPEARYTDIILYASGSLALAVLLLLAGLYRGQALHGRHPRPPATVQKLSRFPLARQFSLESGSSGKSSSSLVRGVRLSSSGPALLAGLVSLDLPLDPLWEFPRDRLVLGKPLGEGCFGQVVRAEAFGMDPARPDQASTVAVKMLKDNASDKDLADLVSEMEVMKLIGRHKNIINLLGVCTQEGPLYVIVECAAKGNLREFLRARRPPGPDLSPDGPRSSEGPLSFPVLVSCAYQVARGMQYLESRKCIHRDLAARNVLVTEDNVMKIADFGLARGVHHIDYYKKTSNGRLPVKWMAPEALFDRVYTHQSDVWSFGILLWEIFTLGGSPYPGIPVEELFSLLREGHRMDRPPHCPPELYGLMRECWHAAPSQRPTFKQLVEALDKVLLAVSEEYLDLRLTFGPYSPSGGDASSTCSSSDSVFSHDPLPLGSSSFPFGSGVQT
Sequence of Fibroblast growth factor receptor (Homo sapiens) (P22607 whole entry, looked up): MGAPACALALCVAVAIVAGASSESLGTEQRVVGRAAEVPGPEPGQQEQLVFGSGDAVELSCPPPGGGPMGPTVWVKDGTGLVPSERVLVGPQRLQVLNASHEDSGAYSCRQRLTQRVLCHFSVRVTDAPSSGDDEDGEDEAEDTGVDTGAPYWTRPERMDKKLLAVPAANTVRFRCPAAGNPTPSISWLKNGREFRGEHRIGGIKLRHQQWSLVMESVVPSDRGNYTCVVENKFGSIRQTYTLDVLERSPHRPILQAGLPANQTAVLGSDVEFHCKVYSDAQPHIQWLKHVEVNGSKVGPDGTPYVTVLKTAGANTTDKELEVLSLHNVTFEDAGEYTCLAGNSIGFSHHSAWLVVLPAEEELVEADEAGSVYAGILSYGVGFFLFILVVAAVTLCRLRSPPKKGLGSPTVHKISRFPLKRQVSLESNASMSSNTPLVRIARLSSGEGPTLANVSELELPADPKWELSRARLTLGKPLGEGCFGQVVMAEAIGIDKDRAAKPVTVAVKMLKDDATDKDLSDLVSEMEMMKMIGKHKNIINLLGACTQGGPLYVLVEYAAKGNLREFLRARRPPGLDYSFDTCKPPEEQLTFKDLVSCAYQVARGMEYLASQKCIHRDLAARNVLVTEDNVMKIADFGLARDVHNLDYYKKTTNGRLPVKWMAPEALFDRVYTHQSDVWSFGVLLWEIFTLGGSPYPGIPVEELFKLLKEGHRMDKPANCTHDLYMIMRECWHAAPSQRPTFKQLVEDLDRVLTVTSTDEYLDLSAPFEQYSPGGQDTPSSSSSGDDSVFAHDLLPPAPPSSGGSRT
Sequence of Fibroblast growth factor receptor 3 (Homo sapiens) (P22607 23-806 limits assumed): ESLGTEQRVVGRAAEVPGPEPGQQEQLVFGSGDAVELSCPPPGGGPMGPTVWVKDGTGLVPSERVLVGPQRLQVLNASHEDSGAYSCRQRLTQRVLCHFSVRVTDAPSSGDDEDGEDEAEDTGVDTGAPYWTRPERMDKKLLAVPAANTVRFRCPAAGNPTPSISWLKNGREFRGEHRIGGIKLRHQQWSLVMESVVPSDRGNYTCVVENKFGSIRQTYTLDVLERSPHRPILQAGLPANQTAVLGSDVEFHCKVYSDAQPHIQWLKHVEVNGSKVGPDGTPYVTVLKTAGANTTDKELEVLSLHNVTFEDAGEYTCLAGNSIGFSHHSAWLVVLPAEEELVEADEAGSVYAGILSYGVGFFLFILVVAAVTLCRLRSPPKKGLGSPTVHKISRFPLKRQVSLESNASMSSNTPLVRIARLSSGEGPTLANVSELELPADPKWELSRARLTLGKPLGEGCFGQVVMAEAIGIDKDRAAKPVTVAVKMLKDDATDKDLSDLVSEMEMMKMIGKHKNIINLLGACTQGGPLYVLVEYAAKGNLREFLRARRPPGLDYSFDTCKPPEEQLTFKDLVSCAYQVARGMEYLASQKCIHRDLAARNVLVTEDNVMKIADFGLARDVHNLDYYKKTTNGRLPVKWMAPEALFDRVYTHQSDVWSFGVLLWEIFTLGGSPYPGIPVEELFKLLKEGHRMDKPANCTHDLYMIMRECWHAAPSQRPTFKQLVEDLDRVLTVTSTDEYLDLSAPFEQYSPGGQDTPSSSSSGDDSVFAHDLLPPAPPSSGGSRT

Activity [1]: inactive | Activity [3]: 77% | Emax [5]: 80% | inhibition [6]: 45% | Activity [7]: inactive | Activity [8]: inactive | AUC(0-inf) [9]: 387 ng·h/mL | Activity [10]: Active | inhibition [12]: 71% | inhibition [13]: 76% | DC50 [16]: 11.8 nM | Activity [17]: Active | Activity [18]: 70% | Activity [20]: 90% | Activity [21]: inactive
SMILES: COc1cc(OC)c(Cl)c(NC(=O)N(C)c2cc(Nc3ccc(N4CCN(C(=O)C5CCN(c6ccc7c(c6)C(=O)N(C6CCC(=O)NC6=O)C7=O)CC5)CC4)cc3)ncn2)c1Cl (stereo unspecified)
Activity [2]: Non-Toxic | Activity [4]: Non-Toxic | Activity [11]: Non-Toxic | Activity [14]: Non-Toxic | Activity [15]: Non-Toxic | Activity [19]: Non-Toxic
